The source made the active and inactive calls. No cut-off for these calls is given here.
Columns and labels:
U2OS [1] = assay: Induction of ROS generation in human U2OS cells at 30 uM incubated for 1 hr by CellROX green reagent based fluorescence assay; type: functional, cell-based
Outline: (§1)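 CellROX green assay in MCF-7 or U2OS cells. Cells were exposed to test compound for 1 h at 37 °C alongside 0.5% DMSO (negative control) and menadione 10–30 μM (positive control), with or without NAC (50–500 μM) as scavenger. CellROX was then added at 5 μM final for 30 min. Cells were PBS-washed, fixed in 4% paraformaldehyde for 15 min, and fluorescence read at 535 nm.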

MCF7 [2] = assay: Upregulation of Trx expression in human MCF7 at 1 uM after 24 hrs by Western blot analysis; type: functional, cell-based
Outline: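 Western blot of KOPN-8 or MCF-7 lysates, 30 μg protein per lane on 4–12% Bis-Tris SDS-PAGE and transferred to nitrocellulose. Blots were probed with an oxidative stress defense antibody cocktail (catalase, SOD1, Trx, smooth muscle actin) and tubulin, and detected with IR-dye secondaries on a LI-COR Odyssey.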

MCF7 [3] = assay: Upregulation of Trx level in human MCF7 at 1 uM after 3 to 6 hrs by Western blot analysis; type: functional, cell-based
Outline: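 MCF-7 cells were exposed to compound for 3 or 6 h. Lysates were made in Tris-HCl pH 7.5 RIPA-type buffer with protease/phosphatase inhibitors and quantified by BCA. 30 μg protein per lane was run on 4–12% Bis-Tris SDS-PAGE in MES and transferred to nitrocellulose. Blots were probed for thioredoxin with tubulin as reference, detected with IR-dye secondaries (1:15 000) and scanned on an infrared imager.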

KOPN-8 [4] = assay: Induction of apoptosis in human KOPN8 cells assessed as decrease in caspase 3/7 level after 3 to 24 hrs by Western blot analysis; type: functional, cell-based
Outline: (§2)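 Western blot of KOPN-8 and MCF-7 lysates made in RIPA-type buffer (Tris pH 7.5, Triton X-100, deoxycholate, SDS) with protease and phosphatase inhibitors. 30 μg protein per lane was run on 4–12% Bis-Tris SDS-PAGE and transferred to nitrocellulose. Blots were probed for cleaved caspase-7 and PARP-1 and detected with IR-dye secondaries. Menadione served as positive control: 10 μM in KOPN-8, 30 μM in MCF-7. Blots are representative of three independent experiments.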

HepG2 = assay: Antiproliferative activity against human HepG2 cells assessed as reduction in cell viability at 0.1 to 250 uM by CellTiter-Glo assay; type: functional, cell-based
Outline: (§3)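 CellTiter-Glo luminescent viability readout. Cells kept at 37 °C under 5% CO2. HMEC primary cells grown in basal medium with growth kit; leukemia lines and murine BCR-ABL (WT, Bax/Bak DKO) cultured per earlier description. Positive controls: staurosporine 25 μM, gambogic acid 10 μM, a toxic quinoline. At least two biological replicates in technical triplicate; luminescence normalized to untreated controls; EC50 computed.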

MCF7 [5] = assay: Induction of ROS generation in human MCF7 cells at 30 uM incubated for 1 hr in presence of NAC by CellROX green reagent based fluorescence assay; type: functional, cell-based; outline: as §1
PBMC = assay: Cytotoxicity against human PBMC cells assessed as reduction in cell viability at 0.1 to 250 uM by CellTiter-Glo assay; type: cell-based; outline: as §3
U2OS [6] = assay: Induction of mito-phagy in human U2OS cells transfected with mKeima-Red-Mito-7 at 1.25 to 2.5 uM incubated for 8 hrs by confocal scanning microscopic method; type: functional, cell-based
Outline: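 U2OS stably expressing mKeima-Red-Mito-7 (G418 250 μg/mL selection, flow-sorted) were plated at 40 000 cells per well and incubated overnight. Cells were treated 8 h at 37 °C; DMSO 0.5% served as negative control. Live cells were imaged by confocal microscopy at 60×. Mitophagy was scored as the ratio of mitophagy-event fluorescence to cytoplasmic mitochondrial fluorescence. Values are mean and SD of at least three experiments.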

MCF7 [7] = assay: Induction of ROS generation in human MCF7 cells at 30 uM incubated for 1 hr by CellROX green reagent based fluorescence assay; type: functional, cell-based
Outline: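 CellROX green ROS assay: cells exposed 1 h at 37 °C (30 μM) with DMSO 0.5% (v/v) negative control, menadione 10 μM positive control, ± NAC (100 μM per figure legend). CellROX green added at 5 μM final, 30 min more; washed, fixed in 4% paraformaldehyde 15 min, fluorescence read at 485 ex/535 em. Mean and SD of at least three experiments; two-way ANOVA.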

KOPN-8 [8] = assay: Cytotoxicity against human KOPN8 cells assessed as cell viability at 0.75 to 100 uM after 72 hrs in presence of pan caspase inhibitor, Z-VAD-FMK by CellTiter-Glo assay; type: functional, cell-based
MCF7 [9] = assay: Induction of apoptosis in human MCF7 cells assessed as decrease in caspase 3/7 level after 3 to 24 hrs by Western blot analysis; type: functional, cell-based; outline: as §2
Raji = assay: Antiproliferative activity against human Raji cells assessed as reduction in cell viability at 0.1 to 250 uM by CellTiter-Glo assay; type: functional, cell-based; outline: as §3
U2OS [10] = assay: Induction of ROS generation in human U2OS cells at 30 uM incubated for 1 hr in presence of NAC by CellROX green reagent based fluorescence assay; type: functional, cell-based; outline: as §1
SUP-B15 = assay: Antiproliferative activity against human SUP-B15 cells assessed as reduction in cell viability at 0.1 to 250 uM by CellTiter-Glo assay; type: functional, cell-based; outline: as §3
MCF7 [11] = assay: Induction of mitochondrial membrane potential loss in human MCF7 cells at 4 uM after 24 to 48 hrs by TMRM staining based flow cytometric analysis; type: functional, cell-based
Outline: (§4)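 TMRM flow cytometry. KOPN-8 (4 × 10^4 or 5 × 10^5 per well) or MCF-7 (2 × 10^4 or 2 × 10^5 per well) were seeded 24 h, then treated 24–48 h. FCCP 10 μM was added 10 min before staining as positive control. Cells were stained with TMRM 100 nM for 0.5 h, then PBS-washed, resuspended in PBS with 1% FBS and analysed by flow cytometry; DAPI flagged compromised cells.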

KOPN-8 [12] = assay: Induction of mitochondrial membrane potential loss in human KOPN8 cells at 30 uM by TMRM staining based flow cytometric analysis; type: functional, cell-based; details: TDE = time-dependent effect; outline: as §4
MCF7 [13] = assay: Induction of apoptosis in human MCF7 cells assessed as increase in cleaved PARP 1 level at 1 to 100 uM after 24 hrs by Western blot analysis; type: functional, cell-based; outline: as §2
KOPN-8 [14] = assay: Induction of apoptosis in human KOPN8 cells assessed as increase in late apoptotic cells at 10 uM after 24 hrs by Annexin V-FITC and propidium iodide staining based flow cytometry relative to control; type: functional
Outline: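 KOPN-8 cells were plated at 1.00 × 10^6 per plate and held 12 h at 37 °C, then treated 24 h; positive control 2 μM staurosporine, vehicle DMSO. Cells were stained with Annexin V-FITC and PI and analysed by flow cytometry (FACSCalibur). Profiles are representative of three independent biological replicates.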

[15] = Stability in CH3CN assessed as micheal adduct formation by measuring intact compound incubated for 16 hrs in presence of glutathione by NMR analysis; type: physicochemical
[16] = Protein binding in human plasma; type: ADME, cell-free; details: read-out: PPB (converted)
HMEC = assay: Cytotoxicity against human HMEC cells assessed as cell viability at >100 uM by CellTiter-Glo assay; type: cell-based; outline: as §3

SMILES	Activity (U2OS [1])	Activity (KOPN-8 [4])	Activity (MCF7 [5])	Activity (U2OS [6])	Activity (MCF7 [7])	Activity (MCF7 [9])	Activity (U2OS [10])	Activity (KOPN-8 [12])	also measured
CC1=C2CC(C)(C)/C=C/C(=O)/C(C)=C\C3=C[C@H](C)C[C@]3(O2)C1=O [JATROPHONE]	Active	Dose-dependent effect	inactive	Active	Active	Dose-dependent effect	inactive	Tde	Activity (MCF7 [2]): inactive; Activity (MCF7 [3]): Active; inhibition (HepG2): Active; Activity (PBMC): Toxic; Activity (KOPN-8 [8]): inactive; inhibition (Raji): Active; inhibition (SUP-B15): Active; Activity (MCF7 [11]): inactive
CC(=O)O[C@H]1/C2=C/[C@@H](C)C(=O)C[C@H]3[C@@H](/C=C(\C)C(=O)[C@H]2C[C@H]1C)C3(C)C	Active	Dose-dependent effect	inactive	Active	Active	Dose-dependent effect	inactive	Tde	Activity (MCF7 [13]): Active; Activity (KOPN-8 [14]): 15%; Stability [15]: Stable; fraction unbound [16]: 0.16; Activity (HMEC): Non-Toxic

Source: ChEMBL document CHEMBL4334444, “Studies of Jatrogossone A as a Reactive Oxygen Species Inducer in Cancer Cellular Models” (J Nat Prod, 2019)
